Measurements published in ChEMBL document CHEMBL4311975, “Exploration of the antibiotic potentiating activity of indolglyoxylpolyamines” (Eur J Med Chem, 2019).
In brackets after ≈: the same amount, converted by molar mass.

Columns and labels:
Pseudomonas aeruginosa [1] = experiment: Antibacterial activity against Pseudomonas aeruginosa ATCC 27853 assessed as growth inhibition incubated for 18 hrs by broth dilution method; format: functional; details: ATCC 27853, 18 h
Outline: (§1)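 Broth microdilution following CA-SFM recommendations. Inoculum was 10^5 CFU in Mueller-Hinton broth with two-fold serial drug dilutions. Plates were incubated 18 h at 37 °C. MIC was the lowest concentration giving complete inhibition of visible growth. Values are means, n = 3.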

Klebsiella pneumoniae [2] = experiment: Potentiation of erythromycin-induced antibacterial activity against Klebsiella pneumoniae ATCC 13443 assessed as concentration required to restore 2 ug/ml erythromycin activity measured after 18 hrs; format: functional
Klebsiella pneumoniae [3] = experiment: Potentiation of doxycycline-induced antibacterial activity against Klebsiella pneumoniae ATCC 13443 assessed as concentration required to restore 2 ug/ml doxycycline activity measured after 18 hrs; format: functional
Outline: (§2)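 Inoculum was 5×10^5 CFU in MHB with two-fold serial dilutions of adjuvant plus fixed doxycycline at 2 μg/mL. […] Repeated independently in triplicate.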

Acinetobacter baumannii [4] = experiment: Potentiation of doxycycline-induced antibacterial activity against Acinetobacter baumannii AYE assessed as concentration required to restore 2 ug/ml doxycycline activity measured after 18 hrs; format: functional; outline: as §2
Klebsiella pneumoniae [5] = experiment: Potentiation of chloramphenicol-induced antibacterial activity against Klebsiella pneumoniae ATCC 13443 assessed as concentration required to restore 2 ug/ml chloramphenicol activity measured after 18 hrs; format: functional
Pseudomonas aeruginosa [6] = experiment: Potentiation of chloramphenicol-induced antibacterial activity against Pseudomonas aeruginosa ATCC 27853 assessed as concentration required to restore 2 ug/ml chloramphenicol activity measured after 18 hrs; format: functional
Escherichia coli [7] = experiment: Potentiation of chloramphenicol-induced antibacterial activity against Escherichia coli ATCC 25922 assessed as concentration required to restore 2 ug/ml chloramphenicol activity measured after 18 hrs; format: functional
Pseudomonas aeruginosa [8] = experiment: Potentiation of nalidixic acid-induced antibacterial activity against Pseudomonas aeruginosa ATCC 27853 assessed as concentration required to restore 2 ug/ml nalidixic acid activity measured after 18 hrs; format: functional
Acinetobacter baumannii [9] = experiment: Potentiation of chloramphenicol-induced antibacterial activity against Acinetobacter baumannii AYE assessed as concentration required to restore 2 ug/ml chloramphenicol activity measured after 18 hrs; format: functional
[10] = Cytotoxicity against human HEK293 cells measured after 20 hrs by resazurin dye based fluorescence assay; format: cell-based
Outline: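 HEK293 cells, 5,000/well in DMEM with 10% FBS, were exposed to compound for 20 h at 37 °C, 5% CO2. Resazurin (100 μM final) was added for 3 h, then fluorescence read at ex 560/em 590. Signal was normalised to tamoxifen (74 μg/mL, 0%) and untreated growth (100%), and CC50 came from dose-response fitting. Top dose 32 μg/mL. Means, n = 2.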

Escherichia coli [11] = experiment: Antibacterial activity against Escherichia coli ATCC 25922 assessed as growth inhibition incubated for 18 hrs by broth dilution method; format: functional; details: ATCC 25922, 18 h; outline: as §1
Pseudomonas aeruginosa [12] = experiment: Potentiation of doxycycline-induced antibacterial activity against Pseudomonas aeruginosa ATCC 27853 assessed as concentration required to restore 2 ug/ml doxycycline activity measured after 18 hrs; format: functional; outline: as §2
Escherichia coli [13] = experiment: Potentiation of doxycycline-induced antibacterial activity against Escherichia coli ATCC 25922 assessed as concentration required to restore 2 ug/ml doxycycline activity measured after 18 hrs; format: functional; outline: as §2
Escherichia coli [14] = experiment: Potentiation of nalidixic acid-induced antibacterial activity against Escherichia coli ATCC 25922 assessed as concentration required to restore 2 ug/ml nalidixic acid activity measured after 18 hrs; format: functional
Acinetobacter baumannii [15] = experiment: Antibacterial activity against Acinetobacter baumannii ATCC 19606 assessed as growth inhibition incubated for 18 hrs by resazurin dye based assay; format: functional; details: ATCC 19606 = CIP 70.34 = JCM 6841, 18 h
Outline: (§3)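 Overnight cultures were diluted 40-fold in MHB and grown 1.5–2 h at 37 °C to mid-log phase. Cells were added at 5×10^5 CFU/mL final to two-fold compound dilutions (0.008–32 μg/mL final), in duplicate, for 18 h at 37 °C. Resazurin (0.001% final) was added for 2 h and MIC read by eye. Means, n = 2.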

L6 = experiment: Cytotoxicity against rat L6 cells measured after 72 hrs by alamar blue assay; format: cell-based; details: L6, 72 h
Outline: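 Rat L6 myoblasts, 4×10^4/well in RPMI 1640 with L-glutamine and 10% FBS, received seven 3-fold dilutions (90 to 0.123 μg/mL) for 72 h. Alamar Blue was added for 2 h and fluorescence read at ex 536/em 588 nm. Podophyllotoxin served as reference. Means, n = 2.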

Acinetobacter baumannii [16] = experiment: Potentiation of erythromycin-induced antibacterial activity against Acinetobacter baumannii AYE assessed as concentration required to restore 2 ug/ml erythromycin activity measured after 18 hrs; format: functional
Acinetobacter baumannii [17] = experiment: Potentiation of nalidixic acid-induced antibacterial activity against Acinetobacter baumannii AYE assessed as concentration required to restore 2 ug/ml nalidixic acid activity measured after 18 hrs; format: functional
Klebsiella pneumoniae [18] = experiment: Potentiation of nalidixic acid-induced antibacterial activity against Klebsiella pneumoniae ATCC 13443 assessed as concentration required to restore 2 ug/ml nalidixic acid activity measured after 18 hrs; format: functional
Escherichia coli [19] = experiment: Potentiation of erythromycin-induced antibacterial activity against Escherichia coli ATCC 25922 assessed as concentration required to restore 2 ug/ml erythromycin activity measured after 18 hrs; format: functional
[20] = Hemolytic activity against Sprague-Dawley rat RBC assessed as release of hemoglobin at 50 uM incubated for 1 hr relative to control; format: ADME, cell-based, Erythrocyte; details: red blood cells (erythrocytes), read-out: Activity
Outline: (§4)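 Fresh Sprague-Dawley rat erythrocytes were washed in saline and resuspended at 2% v/v. Cells were incubated with compound in DMSO/PBS for 1 h at 37 °C, then centrifuged at 200 g, and supernatant absorbance read at 540 nm. Results were normalised to DMSO/PBS (0%) and 0.1% Triton X-100 (100%). Single-point testing used 50 μM; HC50 came from 10-point curves. Means of three experiments.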

Staphylococcus aureus = experiment: Antibacterial activity against Staphylococcus aureus ATCC 25923 assessed as growth inhibition incubated for 18 hrs by broth dilution method; format: functional; details: ATCC 25923, 18 h; outline: as §1
Klebsiella pneumoniae [21] = experiment: Antibacterial activity against Klebsiella pneumoniae ATCC 700603 assessed as growth inhibition incubated for 18 hrs by resazurin dye based assay; format: functional; details: Klebsiella pneumoniae, 700603, 18 h; outline: as §3
Pseudomonas aeruginosa [22] = experiment: Potentiation of erythromycin-induced antibacterial activity against Pseudomonas aeruginosa ATCC 27853 assessed as concentration required to restore 2 ug/ml erythromycin activity measured after 18 hrs; format: functional
Cryptococcus neoformans = experiment: Antifungal activity against Cryptococcus neoformans ATCC 208821 assessed as growth inhibition incubated for 36 hrs by resazurin dye based assay; format: functional; details: ATCC 208821, 36 h
Outline: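 Cryptococcus was grown 3 days on YPD agar at 30 °C, suspended, and diluted in YNB broth to 2.5×10^3 CFU/mL. Cells were exposed to 0.008–32 μg/mL compound (final), in duplicate, for 36 h at 35 °C without shaking. Resazurin (0.006% final) was added for a further 3 h. MIC was read from absorbance at OD570–600. Means, n = 2.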

Candida albicans = experiment: Antifungal activity against Candida albicans ATCC 90028 assessed as growth inhibition incubated for 36 hrs by resazurin dye based assay; format: functional; details: ATCC 90028, 36 h
Outline: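 Yeast was grown 3 days on YPD agar at 30 °C. Colonies were suspended and diluted in YNB broth to 2.5×10^3 CFU/mL, then added to two-fold compound dilutions (0.008–32 μg/mL final), in duplicate. Plates stood 36 h at 35 °C without shaking. Means, n = 2.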

[23] = Hemolytic activity against Sprague-Dawley rat RBC assessed as release of hemoglobin incubated for 1 hr; format: ADME, cell-based, Erythrocyte; details: red blood cells (erythrocytes); outline: as §4
[24] = test system: Staphylococcus intermedius; experiment: Antibacterial activity against Staphylococcus intermedius 1051997 assessed as growth inhibition incubated for 18 hrs by broth dilution method; format: functional; details: Staphylococcus intermedius, 1051997, 18 h; outline: as §1

SMILES	MIC (Pseudomonas aeruginosa [1]) [µM]	Activity (Klebsiella pneumoniae [2]) [µM]	Activity (Klebsiella pneumoniae [3]) [µM]	Activity (Acinetobacter baumannii [4]) [µM]	Activity (Klebsiella pneumoniae [5]) [µM]	Activity (Pseudomonas aeruginosa [6]) [µM]	Activity (Escherichia coli [7]) [µM]	Activity (Pseudomonas aeruginosa [8]) [µM]	Activity (Acinetobacter baumannii [9]) [µM]	MIC (Escherichia coli [11]) [µM]	Activity (Pseudomonas aeruginosa [12]) [µM]	Activity (Escherichia coli [13]) [µM]	Activity (Escherichia coli [14]) [µM]	MIC (Acinetobacter baumannii [15]) [µM]	IC50 (L6) [µM]	Activity (Acinetobacter baumannii [16]) [µM]	Activity (Acinetobacter baumannii [17]) [µM]	Activity (Klebsiella pneumoniae [18]) [µM]	Activity (Escherichia coli [19]) [µM]	hemolysis at 1 h, 50 µM [20] [%]	other results
COc1cccc2c(C(=O)C(=O)NCCCNCCCCNCCCNC(=O)C(=O)c3c[nH]c4c(OC)cccc34)c[nH]c12	> 200	>200	>200	15	>200	30	>200	60	>200	> 200	3.75 to 7.5	3.75	>200	> 38.4	62	>200	>200	>200	>200	0	CC50 at 20 h [10]: 27.1 µM; MIC (Staphylococcus aureus): 15 µM (≈ 9.07 µg/mL); MIC (Klebsiella pneumoniae [21]): > 38.4 µM; Activity (Pseudomonas aeruginosa [22]): 100 µM; MIC (Cryptococcus neoformans): > 38.4 µM; MIC (Candida albicans): 38.4 µM (≈ 23.2 µg/mL)
O=C(NCCCNCCCCNCCCNC(=O)C(=O)c1c[nH]c2cc(Br)ccc12)C(=O)c1c[nH]c2cc(Br)ccc12	100 (≈ 70.2 µg/mL)	50	6.25	25	200	>200	>200	50	>200	100 (≈ 70.2 µg/mL)	6.25 to 12.5	6.25	>200	> 34	7.7	25	200	25	50	91	HC50 at 1 h [23]: 20 µM; MIC [24]: 3.12 µM (≈ 2.2 µg/mL); MIC (Staphylococcus aureus): 6.25 µM (≈ 4.39 µg/mL); MIC (Klebsiella pneumoniae [21]): > 34 µM; Activity (Pseudomonas aeruginosa [22]): 200 µM; MIC (Cryptococcus neoformans): 1.1 µM (≈ 0.773 µg/mL); MIC (Candida albicans): 17.2 µM (≈ 12.1 µg/mL)
